Source: ChEMBL document CHEMBL5325511, “Discovery of N-(4-(Aminomethyl)phenyl)-5-methylpyrimidin-2-amine Derivatives as Potent and Selective JAK2 Inhibitors” (ACS Med Chem Lett, 2023)
pIC50: −log10 of the molar value.

Columns and labels:
[1] = molecular target: Tyrosine-protein kinase JAK2 (Mus musculus, UniProt Q62120, V617F); assay: Inhibition of JAK2 V617F mutant in mouse BaF3 cells; format: cell-based
Procedure, shortened: (§1)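 Cell proliferation assay. IC50 is the concentration that inhibits proliferation by 50%, taken from dose–response curves. Mean ± SEM of at least three independent experiments.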

[2] = molecular target: Tyrosine-protein kinase JAK1 (Homo sapiens, UniProt P23458); assay: Inhibition of JAK1 (unknown origin) in presence of Mg/ATP mixture by [gamma p33]-ATP based radiometric assay
Tyrosine-protein kinase JAK1, sequence (P23458 whole entry): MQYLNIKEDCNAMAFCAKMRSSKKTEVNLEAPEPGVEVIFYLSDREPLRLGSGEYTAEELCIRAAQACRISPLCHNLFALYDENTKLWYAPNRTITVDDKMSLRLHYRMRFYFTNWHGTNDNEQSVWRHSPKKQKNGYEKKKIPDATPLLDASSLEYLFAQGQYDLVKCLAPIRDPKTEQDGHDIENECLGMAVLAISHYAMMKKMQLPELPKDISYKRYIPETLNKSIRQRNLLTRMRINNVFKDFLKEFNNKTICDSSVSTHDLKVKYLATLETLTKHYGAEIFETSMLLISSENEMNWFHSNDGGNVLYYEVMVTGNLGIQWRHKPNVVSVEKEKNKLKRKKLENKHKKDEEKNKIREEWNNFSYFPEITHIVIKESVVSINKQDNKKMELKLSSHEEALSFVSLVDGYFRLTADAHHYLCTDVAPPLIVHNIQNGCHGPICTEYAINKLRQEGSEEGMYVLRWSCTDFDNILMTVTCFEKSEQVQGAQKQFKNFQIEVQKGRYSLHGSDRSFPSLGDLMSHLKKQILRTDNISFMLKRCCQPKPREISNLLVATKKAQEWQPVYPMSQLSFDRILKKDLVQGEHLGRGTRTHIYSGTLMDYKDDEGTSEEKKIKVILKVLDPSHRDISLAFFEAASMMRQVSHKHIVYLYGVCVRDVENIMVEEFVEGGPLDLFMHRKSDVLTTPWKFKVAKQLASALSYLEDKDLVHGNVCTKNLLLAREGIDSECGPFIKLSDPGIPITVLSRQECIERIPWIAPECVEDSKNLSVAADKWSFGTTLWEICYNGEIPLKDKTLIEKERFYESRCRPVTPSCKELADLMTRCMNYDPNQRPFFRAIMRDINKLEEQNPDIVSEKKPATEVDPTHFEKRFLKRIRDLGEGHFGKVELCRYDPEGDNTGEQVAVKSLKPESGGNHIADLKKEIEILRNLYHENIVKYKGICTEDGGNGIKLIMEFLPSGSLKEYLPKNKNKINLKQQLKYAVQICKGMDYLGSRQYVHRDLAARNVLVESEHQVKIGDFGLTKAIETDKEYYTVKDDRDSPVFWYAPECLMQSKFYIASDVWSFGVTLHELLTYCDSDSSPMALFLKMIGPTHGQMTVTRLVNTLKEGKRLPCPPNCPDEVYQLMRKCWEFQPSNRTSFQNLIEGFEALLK
Procedure, shortened: (§2)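 IC50 values determined by Eurofins Discovery.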

[3] = molecular target: T1, Tyrosine-protein kinase JAK2 (Homo sapiens, UniProt O60674); assay: Inhibition of JAK2 (unknown origin) in presence of Mg/ATP mixture by [gamma p33]-ATP based radiometric assay; procedure, shortened: as §2
T1 sequence (O60674 whole entry): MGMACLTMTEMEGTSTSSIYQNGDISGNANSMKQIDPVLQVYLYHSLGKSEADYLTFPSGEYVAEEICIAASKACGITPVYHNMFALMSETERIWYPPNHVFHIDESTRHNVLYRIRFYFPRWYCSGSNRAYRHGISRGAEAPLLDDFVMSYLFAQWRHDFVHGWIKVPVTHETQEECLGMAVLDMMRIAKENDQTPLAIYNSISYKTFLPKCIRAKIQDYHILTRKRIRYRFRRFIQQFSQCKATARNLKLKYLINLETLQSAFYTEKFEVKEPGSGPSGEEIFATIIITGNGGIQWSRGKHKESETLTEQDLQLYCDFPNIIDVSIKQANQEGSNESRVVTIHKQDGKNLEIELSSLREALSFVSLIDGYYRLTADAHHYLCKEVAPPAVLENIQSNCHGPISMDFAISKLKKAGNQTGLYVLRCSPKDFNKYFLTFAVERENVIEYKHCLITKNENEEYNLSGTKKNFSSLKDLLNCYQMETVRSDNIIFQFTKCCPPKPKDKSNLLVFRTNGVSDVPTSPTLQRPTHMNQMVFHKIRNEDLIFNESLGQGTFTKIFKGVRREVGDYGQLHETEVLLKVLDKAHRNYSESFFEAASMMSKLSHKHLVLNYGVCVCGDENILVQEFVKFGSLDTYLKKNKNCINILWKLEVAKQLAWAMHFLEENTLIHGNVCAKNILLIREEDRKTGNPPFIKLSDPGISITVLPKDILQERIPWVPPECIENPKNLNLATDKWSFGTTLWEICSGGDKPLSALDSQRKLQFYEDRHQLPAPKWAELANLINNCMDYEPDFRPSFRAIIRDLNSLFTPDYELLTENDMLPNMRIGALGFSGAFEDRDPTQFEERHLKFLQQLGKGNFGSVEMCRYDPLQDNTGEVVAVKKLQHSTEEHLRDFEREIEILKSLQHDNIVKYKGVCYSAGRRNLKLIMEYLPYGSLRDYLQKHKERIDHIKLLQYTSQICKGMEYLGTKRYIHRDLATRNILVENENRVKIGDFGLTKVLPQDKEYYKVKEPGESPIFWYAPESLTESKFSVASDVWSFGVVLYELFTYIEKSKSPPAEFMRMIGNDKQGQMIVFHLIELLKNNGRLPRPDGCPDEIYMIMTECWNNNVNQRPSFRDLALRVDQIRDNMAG

[4] = molecular target: Tyrosine-protein kinase JAK2 (Homo sapiens, UniProt O60674, V617F); assay: Inhibition of JAK2 V617F mutant in human SET2 cells; format: cell-based; procedure, shortened: as §1
Tyrosine-protein kinase JAK2 (Homo sapiens, UniProt O60674, V617F), sequence (O60674 whole entry V617F): as the sequence (O60674 whole entry) above, with V617F counted along it

[5] = Selectivity ratio of IC50 for FLT3 (unknown origin) to IC50 for JAK2 (unknown origin)
[6] = molecular target: T1, Tyrosine-protein kinase JAK2; assay: Inhibition of human JAK2 JH1 expressed in baculovirus infected Sf9 cells assessed as residual activity at 100 nM relative to control
[7] = molecular target: Non-receptor tyrosine-protein kinase TYK2 (Homo sapiens, UniProt P29597); assay: Inhibition of TYK2 (unknown origin) in presence of Mg/ATP mixture by [gamma p33]-ATP based radiometric assay
Non-receptor tyrosine-protein kinase TYK2, sequence (P29597 whole entry): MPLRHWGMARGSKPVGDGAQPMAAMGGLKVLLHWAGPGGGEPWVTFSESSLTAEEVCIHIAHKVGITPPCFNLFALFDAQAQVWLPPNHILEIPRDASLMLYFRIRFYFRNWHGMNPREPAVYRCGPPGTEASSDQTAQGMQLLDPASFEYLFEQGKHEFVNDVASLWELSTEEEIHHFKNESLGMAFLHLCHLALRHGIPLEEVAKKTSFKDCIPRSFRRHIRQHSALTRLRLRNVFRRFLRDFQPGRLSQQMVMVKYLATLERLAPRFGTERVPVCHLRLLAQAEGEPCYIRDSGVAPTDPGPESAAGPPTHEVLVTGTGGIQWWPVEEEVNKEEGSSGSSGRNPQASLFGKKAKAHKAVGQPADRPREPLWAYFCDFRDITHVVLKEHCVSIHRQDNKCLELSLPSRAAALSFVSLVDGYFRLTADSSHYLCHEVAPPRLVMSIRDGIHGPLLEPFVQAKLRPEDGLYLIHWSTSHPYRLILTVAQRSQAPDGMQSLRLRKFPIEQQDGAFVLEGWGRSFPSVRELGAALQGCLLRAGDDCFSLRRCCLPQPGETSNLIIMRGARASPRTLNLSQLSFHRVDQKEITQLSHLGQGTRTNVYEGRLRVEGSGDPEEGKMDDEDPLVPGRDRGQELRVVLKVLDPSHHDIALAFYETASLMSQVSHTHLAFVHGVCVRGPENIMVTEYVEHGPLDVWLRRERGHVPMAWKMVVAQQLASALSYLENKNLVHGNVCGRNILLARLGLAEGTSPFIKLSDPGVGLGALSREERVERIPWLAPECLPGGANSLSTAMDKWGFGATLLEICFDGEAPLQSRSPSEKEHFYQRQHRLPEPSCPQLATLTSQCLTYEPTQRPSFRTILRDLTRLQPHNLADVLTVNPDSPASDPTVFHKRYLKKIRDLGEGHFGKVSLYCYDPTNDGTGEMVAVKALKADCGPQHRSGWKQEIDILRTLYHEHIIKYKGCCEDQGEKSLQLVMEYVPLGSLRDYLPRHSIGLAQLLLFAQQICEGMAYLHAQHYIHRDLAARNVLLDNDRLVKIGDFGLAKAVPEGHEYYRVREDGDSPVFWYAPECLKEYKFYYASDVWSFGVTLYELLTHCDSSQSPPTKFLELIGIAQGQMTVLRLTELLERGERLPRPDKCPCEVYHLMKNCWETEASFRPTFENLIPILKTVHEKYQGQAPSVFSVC

[8] = molecular target: T2, Receptor-type tyrosine-protein kinase FLT3 (Homo sapiens, UniProt P36888); assay: Inhibition of FLT3 in human MOLM-13 cells; format: cell-based; procedure, shortened: as §1
T2 sequence (P36888 whole entry): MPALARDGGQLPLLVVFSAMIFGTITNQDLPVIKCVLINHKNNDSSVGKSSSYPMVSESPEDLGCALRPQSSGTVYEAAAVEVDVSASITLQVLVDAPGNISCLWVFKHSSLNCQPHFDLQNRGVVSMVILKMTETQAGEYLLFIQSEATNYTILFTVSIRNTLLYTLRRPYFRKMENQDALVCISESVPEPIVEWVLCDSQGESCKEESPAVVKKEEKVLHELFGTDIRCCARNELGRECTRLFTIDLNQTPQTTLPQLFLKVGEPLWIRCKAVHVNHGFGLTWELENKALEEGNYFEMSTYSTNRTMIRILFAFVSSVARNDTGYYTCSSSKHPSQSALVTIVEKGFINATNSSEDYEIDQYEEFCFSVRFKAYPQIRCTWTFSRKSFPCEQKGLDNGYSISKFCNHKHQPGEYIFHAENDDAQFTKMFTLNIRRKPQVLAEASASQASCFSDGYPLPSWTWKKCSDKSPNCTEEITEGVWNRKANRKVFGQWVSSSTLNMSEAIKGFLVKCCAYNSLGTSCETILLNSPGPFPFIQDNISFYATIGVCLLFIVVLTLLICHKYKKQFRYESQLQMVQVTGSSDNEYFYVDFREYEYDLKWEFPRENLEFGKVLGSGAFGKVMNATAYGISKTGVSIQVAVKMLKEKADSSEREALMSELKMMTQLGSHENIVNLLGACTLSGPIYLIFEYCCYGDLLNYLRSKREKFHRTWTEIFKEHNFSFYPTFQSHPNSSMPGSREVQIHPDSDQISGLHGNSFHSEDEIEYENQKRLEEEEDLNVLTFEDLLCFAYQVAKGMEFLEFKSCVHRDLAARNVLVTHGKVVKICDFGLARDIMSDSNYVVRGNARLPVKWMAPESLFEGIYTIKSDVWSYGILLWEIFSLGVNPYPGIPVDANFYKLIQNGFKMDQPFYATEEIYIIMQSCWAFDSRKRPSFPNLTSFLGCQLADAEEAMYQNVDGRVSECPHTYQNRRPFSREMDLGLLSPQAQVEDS

[9] = Selectivity ratio of IC50 for JAK3 (unknown origin) to IC50 for JAK2 (unknown origin)
[10] = Selectivity ratio of IC50 for TYK2 (unknown origin) to IC50 for JAK2 (unknown origin)
[11] = molecular target: T2, Receptor-type tyrosine-protein kinase FLT3; assay: Inhibition of FLT3 (unknown origin) in presence of Mg/ATP mixture by [gamma p33]-ATP based radiometric assay; procedure, shortened: as §2
[12] = molecular target: T3, Tyrosine-protein kinase JAK3 (Homo sapiens, UniProt P52333); assay: Inhibition of JAK3 (unknown origin) in presence of Mg/ATP mixture by [gamma p33]-ATP based radiometric assay
T3 sequence (P52333 whole entry): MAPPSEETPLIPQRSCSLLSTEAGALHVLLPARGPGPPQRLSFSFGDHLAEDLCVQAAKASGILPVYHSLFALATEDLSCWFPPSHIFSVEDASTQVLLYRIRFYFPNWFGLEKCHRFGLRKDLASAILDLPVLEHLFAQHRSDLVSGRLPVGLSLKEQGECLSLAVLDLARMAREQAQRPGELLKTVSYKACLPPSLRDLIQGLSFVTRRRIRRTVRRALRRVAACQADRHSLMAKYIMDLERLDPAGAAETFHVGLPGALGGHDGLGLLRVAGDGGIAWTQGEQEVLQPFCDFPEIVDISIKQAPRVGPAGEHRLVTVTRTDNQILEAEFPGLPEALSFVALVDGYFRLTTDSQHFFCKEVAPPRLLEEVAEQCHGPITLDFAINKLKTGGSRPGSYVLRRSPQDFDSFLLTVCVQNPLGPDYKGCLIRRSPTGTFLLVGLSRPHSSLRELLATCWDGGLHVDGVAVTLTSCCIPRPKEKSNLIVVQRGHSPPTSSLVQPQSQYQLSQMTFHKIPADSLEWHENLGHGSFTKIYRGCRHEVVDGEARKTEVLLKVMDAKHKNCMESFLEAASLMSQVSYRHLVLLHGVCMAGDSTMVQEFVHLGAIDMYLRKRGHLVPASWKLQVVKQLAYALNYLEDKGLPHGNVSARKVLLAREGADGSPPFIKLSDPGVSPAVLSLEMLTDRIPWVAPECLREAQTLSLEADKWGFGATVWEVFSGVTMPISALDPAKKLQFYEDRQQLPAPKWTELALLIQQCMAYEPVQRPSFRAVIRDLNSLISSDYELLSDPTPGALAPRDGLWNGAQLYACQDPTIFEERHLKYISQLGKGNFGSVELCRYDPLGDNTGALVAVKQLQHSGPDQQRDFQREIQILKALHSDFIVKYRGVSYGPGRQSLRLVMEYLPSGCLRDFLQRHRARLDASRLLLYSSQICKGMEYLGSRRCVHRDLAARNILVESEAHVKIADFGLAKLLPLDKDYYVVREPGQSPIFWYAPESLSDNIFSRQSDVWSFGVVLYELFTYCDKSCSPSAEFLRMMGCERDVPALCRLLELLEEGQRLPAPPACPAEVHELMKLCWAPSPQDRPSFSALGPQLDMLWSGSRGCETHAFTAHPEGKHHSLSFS

[13] = Metabolic stability in human liver microsomes assessed as half life; format: ADME, Microsome

Tyrosine-protein kinase JAK2 (Mus musculus, UniProt Q62120, V617F), sequence (Q62120 as listed by the source V617F): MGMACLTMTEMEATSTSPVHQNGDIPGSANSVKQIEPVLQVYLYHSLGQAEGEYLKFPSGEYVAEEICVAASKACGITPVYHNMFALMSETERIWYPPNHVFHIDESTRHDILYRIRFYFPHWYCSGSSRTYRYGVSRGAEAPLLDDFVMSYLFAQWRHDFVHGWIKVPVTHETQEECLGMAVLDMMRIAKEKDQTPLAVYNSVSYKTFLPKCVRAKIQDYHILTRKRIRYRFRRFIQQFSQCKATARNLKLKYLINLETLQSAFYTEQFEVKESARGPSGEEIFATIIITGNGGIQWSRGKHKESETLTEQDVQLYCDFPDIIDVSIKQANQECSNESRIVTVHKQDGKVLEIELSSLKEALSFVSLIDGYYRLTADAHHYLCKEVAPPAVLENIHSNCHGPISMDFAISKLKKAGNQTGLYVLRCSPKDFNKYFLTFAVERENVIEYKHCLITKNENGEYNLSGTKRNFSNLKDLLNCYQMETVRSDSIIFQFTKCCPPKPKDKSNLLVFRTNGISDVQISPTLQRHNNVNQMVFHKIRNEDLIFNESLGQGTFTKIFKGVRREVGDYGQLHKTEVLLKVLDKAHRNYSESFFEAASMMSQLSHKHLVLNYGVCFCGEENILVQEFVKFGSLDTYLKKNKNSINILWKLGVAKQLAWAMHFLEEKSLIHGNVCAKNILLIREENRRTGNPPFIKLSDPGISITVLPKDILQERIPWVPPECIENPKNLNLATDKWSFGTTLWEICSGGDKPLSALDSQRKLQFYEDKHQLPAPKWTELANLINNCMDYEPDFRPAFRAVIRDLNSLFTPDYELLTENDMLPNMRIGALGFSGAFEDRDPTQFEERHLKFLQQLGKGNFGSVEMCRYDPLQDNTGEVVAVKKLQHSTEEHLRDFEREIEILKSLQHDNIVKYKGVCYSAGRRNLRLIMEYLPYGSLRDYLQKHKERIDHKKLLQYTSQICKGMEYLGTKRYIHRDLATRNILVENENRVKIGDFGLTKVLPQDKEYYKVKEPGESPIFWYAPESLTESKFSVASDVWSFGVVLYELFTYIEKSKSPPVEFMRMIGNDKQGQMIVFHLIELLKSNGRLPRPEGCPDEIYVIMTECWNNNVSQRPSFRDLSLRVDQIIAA

Compound | pIC50 [1] | pIC50 [2] | pIC50 [3] | pIC50 [4] | Ratio IC50 [5] | Activity [6] | pIC50 [7] | pIC50 [8] | Ratio IC50 [9] | Ratio IC50 [10] | pIC50 [11] | pIC50 [12] | half-life [13]
Cc1cnc(Nc2ccc(CNC(=O)/C=C/C(=O)c3ccccc3)cc2)nc1-c1cnn(C(C)C)c1 | 7.06 | 7.37 | 8.15 | 6.25 | 15.4 | 5% | 7.37 | 6.12 | 7.7 | 6.1 | 6.97 | 7.27 | 0.913 h
Cc1cnc(Nc2ccc(CNC(=O)C3CC3)cc2)nc1-c1cnn(C(C)C)c1 | 7.14 | 7.06 | 8.40 | 6.69 | 77.7 | 9% | 7.21 | 5.89 | 39 | 15.5 | 6.51 | 6.81 | > 2 h
CCCCS(=O)(=O)NCc1ccc(Nc2ncc(C)c(-c3cnn(C(C)C)c3)n2)cc1 | 6.74 | – | – | 6.38 | – | 15% | – | 5.78 | – | – | – | – | 1.64 h
Cc1cnc(Nc2ccc(CNC(=O)CCCN(C)C)cc2)nc1-c1cnn(C(C)C)c1 | 6.06 | – | – | 5.71 | – | 55% | – | 5.23 | – | – | – | – | 1.27 h
Cc1cnc(Nc2ccc(CNC(=O)/C=C/CN(C)C)cc2)nc1-c1cnn(C(C)C)c1 | 6.58 | – | – | 6.06 | – | 35% | – | 6.08 | – | – | – | – | 1.09 h
C=CC(=O)NCc1ccc(Nc2ncc(C)c(-c3cnn(C(C)C)c3)n2)cc1 | 6.89 | 6.97 | 8.10 | 6.61 | 40 | 13% | 7.11 | 5.75 | 41.6 | 9.6 | 6.49 | 6.68 | 1.79 h
C=CS(=O)(=O)NCCc1ccc(Nc2ncc(C)c(-c3cnn(C(C)C)c3)n2)cc1 | 6.77 | – | – | 6.12 | – | 30% | – | 5.75 | – | – | – | – | 1.48 h
Cc1cnc(Nc2ccc(CCNC(=O)/C=C/CN(C)C)cc2)nc1-c1cnn(C(C)C)c1 | 5.94 | – | – | 5.66 | – | 64% | – | < 5.00 | – | – | – | – | 0.902 h
